Test results reported in the array DNA melting data of Ke et al. (doi:10.1101/2024.01.08.574731).

What was measured:
[1] = folding enthalpy; higher = less favourable; fluorescence melt of hairpins on a sequencing array, two-state fit; conditions: sodium 0.088 M
Procedure, shortened: (§1)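 Folding enthalpy and melting temperature come from bootstrapped two-state fits to Cy3 fluorescence of library hairpins carrying annealed Cy3 and quencher oligos on a sequenced MiSeq flow cell. Imaging was done in 50 mM Na-HEPES pH 8.0, 25 mM NaCl, stepping by 2.5 °C up to 60 °C, and signals were normalised to pre-quench Cy3 and to control constructs. Results of four replicates were combined by inverse variance, and fitted temperatures were raised by 9.35 °C to match UV melts.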

[2] = melting temperature; fluorescence melt of hairpins on a sequencing array, two-state fit, raised by 9.35 °C to match UV melts; conditions: sodium 0.088 M
Procedure, shortened: as §1

Row | Sequence | folding enthalpy [1] | Tm [2]
1 | GCATGTCGAAAGACGTGC (((.(((....))).))) | -36.8 kcal/mol | 65.6 °C
2 | GCACCGCGAAAGCGTGGC ((..(((....)))..)) | -16.5 kcal/mol | 56.1 °C
3 | GATCGCCTACGCGATC ((((((....)))))) | -39.5 kcal/mol | 67.4 °C
4 | GTTCCACGAAAGTGTAAC (((.(((....))).))) | -26.2 kcal/mol | 38.4 °C
5 | GATCATTAAGATGATC ((((((....)))))) | -34.8 kcal/mol | 46.4 °C
6 | GCAAGCGAAAGCTCCTGC ((((((....)))..))) | -10.1 kcal/mol | 30.9 °C
7 | GACGCCGAAAGGCCGTC ((((((....))).))) | -18.7 kcal/mol | 61.4 °C
8 | GATCGGTTCCCCGATC ((((((....)))))) | -40 kcal/mol | 56.8 °C
9 | GTCATCGAAAGATCGAC ((((((....))).))) | -22.1 kcal/mol | 35.7 °C
10 | GATGGAGGAAACTTCATC ((((.((....)).)))) | -37.5 kcal/mol | 39.6 °C
11 | GCGGATCGAAAGATACGC (((.(((....))).))) | -40.3 kcal/mol | 68.7 °C
12 | GCAGACGAAAGTCTTGC ((((((....))).))) | -27 kcal/mol | 51.3 °C
13 | GTGGGCGAAAGCCACAC ((((((....))).))) | -14.4 kcal/mol | 59.9 °C
14 | GCGGGTTCCCGC ((((....)))) | -23.3 kcal/mol | 67.3 °C
15 | GATCGATGAATCGATC ((((((....)))))) | -41.1 kcal/mol | 55.1 °C
16 | GTAGAACCGAAAGGTTAC (((..(((....)))))) | -13.3 kcal/mol | 32.5 °C
17 | GTTGGGGGAAACCCTGAC ((..(((....)))..)) | -23.8 kcal/mol | 35.6 °C
18 | GAAGCCGAAAGGCATTTC ((((((....)))..))) | -6.75 kcal/mol | 25.9 °C
19 | GATCGATGGCTCGATC ((((((....)))))) | -34 kcal/mol | 50.2 °C
20 | GCCCGGCGAAAGCCACGC ((..(((....)))..)) | -8.86 kcal/mol | 35.9 °C
21 | GCGGTGCGAAAGCCCGGC ((.(.((....)).).)) | -12.4 kcal/mol | 61.7 °C
22 | GCGCAGCGAAAGCTCGC (((.(((....)))))) | -15.8 kcal/mol | 63.3 °C
23 | GAAATTGGAAACAATTCC (.(((((....))))).) | -22.9 kcal/mol | 30.5 °C

Row | Sequence | folding enthalpy [1] | Tm [2]
24 | GAGCCGGGAAACCGACTC (((.(((....))).))) | -42.8 kcal/mol | 49.5 °C
25 | GGGTCAGCGAAAGCTCCC (((..(((....)))))) | -17.7 kcal/mol | 42.7 °C
26 | GGTTATGAAAATAACC ((((((....)))))) | -31.8 kcal/mol | 50.9 °C
27 | GCATGTGGAAACGCATGC (((((.(....).))))) | -44.7 kcal/mol | 55.9 °C
28 | GGAAGCGAAAGCTCGTCC ((((((....)))..))) | -11.6 kcal/mol | 29.5 °C
29 | GTCCGAACGAAAGTTGAC (((..(((....)))))) | -15.3 kcal/mol | 29.1 °C
30 | GATCCTAGGAGGATC ((((((...)))))) | -35.3 kcal/mol | 54.1 °C
31 | GAGTTCGGAAACAAACTC (((((.(....).))))) | -27.5 kcal/mol | 34 °C
32 | GATTCCGGAAACGGAGTC ((.((((....)))).)) | -23.8 kcal/mol | 47.6 °C
33 | GCCGTCGAAAGACTAGGC ((((((....)))..))) | -35.5 kcal/mol | 52.8 °C
34 | GCGCCTGCGAAAGCACGC (((..(((....)))))) | -16.7 kcal/mol | 47.7 °C
35 | GCCGCGGCGAAAGCCGGC (((..(((....)))))) | -7.85 kcal/mol | 68.6 °C
36 | CAGCAGAAATGCTG (((((....))))) | -25.6 kcal/mol | 53 °C
37 | GATCAGAGTGCTGATC ((((((....)))))) | -31.2 kcal/mol | 50.2 °C
38 | GCTACGCGAAAGCCGAGC (((..((....))..))) | -15.6 kcal/mol | 43.4 °C
39 | GGAGTCGAAAGACGCTCC ((((((....)))..))) | -12.6 kcal/mol | 42.3 °C
40 | GCAAGCGAAAGCTGTGC ((((((....))).))) | -15.8 kcal/mol | 55.9 °C
41 | GTGGGCGAAAGCCATCAC ((((((....)))..))) | -11.4 kcal/mol | 39.7 °C
42 | GATCAAATATTGATC ((((((...)))))) | -32.8 kcal/mol | 40.2 °C
43 | GTCCTAGGAAACTAGGAC (((((((....))))))) | -51 kcal/mol | 57.2 °C
44 | GTGCTTGGAAACAAGCGC (.(((((....))))).) | -32.2 kcal/mol | 61.3 °C
45 | GTGCTGGGAAACCGGTAC ((.(.((....)).).)) | -33.1 kcal/mol | 42.1 °C
46 | GATCAGTATGCTGATC ((((((....)))))) | -36.1 kcal/mol | 55.2 °C

Row | Sequence | folding enthalpy [1] | Tm [2]
47 | GCCCGTGGAAACATGGGC ((((.((....)).)))) | -46 kcal/mol | 61.2 °C
48 | GAATACCGAAAGGTTTC (((.(((....)))))) | -16.5 kcal/mol | 39.2 °C
49 | GGCTACGAAAGTACCGCC ((((((....)))..))) | -23.1 kcal/mol | 48.4 °C
50 | GCTGGCGAAAGCCAAGC ((((((....))).))) | -20.2 kcal/mol | 66.5 °C
51 | GATCGTAAAACGATC ((((((...)))))) | -36.7 kcal/mol | 54.4 °C
52 | GTACACGAAAGTGCTAC ((((((....))).))) | -15.9 kcal/mol | 39.9 °C
53 | GCGGAACGAAAGTTCGC (((.(((....)))))) | -24.4 kcal/mol | 58.9 °C
54 | GTCTGCGGAAACGTAGAC ((((.((....)).)))) | -37.8 kcal/mol | 53.2 °C
55 | GTGCGGCGAAAGCCTCAC (((.(((....))).))) | -29.4 kcal/mol | 53.8 °C
56 | GGCCACGGAAACGCAGCC (((..((....))..))) | -20.5 kcal/mol | 39.5 °C
57 | GACCTAGGAAACTGGGTC ((((.((....)).)))) | -35 kcal/mol | 49.6 °C
58 | GACCAGGAAACTGGTC ((((((....)))))) | -39 kcal/mol | 63.4 °C
59 | GGAACCCGAAAGGGTCC (((.(((....)))))) | -15.8 kcal/mol | 59.7 °C
60 | GTGGATGGAAACATTCAC (((.(((....))).))) | -45.5 kcal/mol | 46.6 °C
61 | GGCCCTGGAAACGGGGCC (((((.(....).))))) | -31.4 kcal/mol | 67.5 °C
62 | CGACCGGAAACGGGTCG ((((((....))).))) | -32.4 kcal/mol | 56.9 °C
63 | GGTCTATCGAAAGATACC (((..(((....)))))) | -10.3 kcal/mol | 25.8 °C
64 | GCCCACGAAAGTGTCGGC ((((((....)))..))) | -19.6 kcal/mol | 48.4 °C
65 | GATCCCCGATGGGATC ((((((....)))))) | -34.5 kcal/mol | 60.9 °C
66 | GGCCTGTCGAAAGACGCC (((..(((....)))))) | -18.8 kcal/mol | 45.2 °C
67 | GGAGTTGGAAACAACCCC ((.((((....)))).)) | -22.8 kcal/mol | 43.5 °C
68 | GTCCGTGGAAACGCGGAC (((((.(....).))))) | -39.8 kcal/mol | 62.2 °C
69 | GAGTCAGAAATGACTC ((((((....)))))) | -25 kcal/mol | 54.6 °C

Row | Sequence | folding enthalpy [1] | Tm [2]
70 | GATCGGGATCCCGATC ((((((....)))))) | -50.5 kcal/mol | 59.5 °C
71 | GATCAGTACTCTGATC ((((((....)))))) | -43.4 kcal/mol | 50.4 °C
72 | GATCGTAGAACGATC ((((((...)))))) | -36.6 kcal/mol | 55.2 °C
73 | GTCTTGGGAAACCAAGAC (((((((....))))))) | -46.4 kcal/mol | 62.1 °C
74 | GTTAGGGGAAACCTTAAC ((((.((....)).)))) | -22.3 kcal/mol | 33.4 °C
75 | GCTGAGCGAAAGCTAGC (((.(((....)))))) | -26.3 kcal/mol | 53 °C
76 | GACTCCGAAAGGACAGTC ((((((....)))..))) | -19.2 kcal/mol | 37.9 °C
77 | GATCCAGCGTGGATC ((((((...)))))) | -27.4 kcal/mol | 50.5 °C
78 | GATCATGGTCATGATC ((((((....)))))) | -38 kcal/mol | 51.8 °C
79 | GATCACAGAGGTGATC ((((((....)))))) | -27.4 kcal/mol | 55.9 °C
80 | GAGCAGGCGAAAGCCCTC (((..(((....)))))) | -9.52 kcal/mol | 31.7 °C
81 | GCACAGCGAAAGCCTTGC (((..((....))..))) | -8.82 kcal/mol | 39 °C
82 | GAGTATACGAAAGTACTC (((..(((....)))))) | -15.7 kcal/mol | 34 °C
83 | GATCTACGCTTAGATC ((((((....)))))) | -35.4 kcal/mol | 43.4 °C
84 | GATCTCTGGGGAGATC ((((((....)))))) | -41.2 kcal/mol | 56.4 °C
85 | GCCACCCGAAAGGGAGGC (((.(((....))).))) | -44.3 kcal/mol | 67.8 °C
86 | GATCGTAGCTACGATC ((((((....)))))) | -43.2 kcal/mol | 59 °C
87 | GACACCGAAAGGTTTGTC ((((((....)))..))) | -15.1 kcal/mol | 38.3 °C
88 | GACTACCCGAAAGGGGTC (((..(((....)))))) | -11.3 kcal/mol | 38.3 °C
89 | GAGTCTGGAAACAGGCTC (((.(((....))).))) | -44 kcal/mol | 52.2 °C
90 | GAGCAACGAAAGTTCTC (((.(((....)))))) | -20.1 kcal/mol | 35.6 °C
91 | GACGCAGGAAACCACGTC ((((..(....)..)))) | -16.3 kcal/mol | 34.9 °C
92 | GCCGCGCGAAAGCGAAGC ((..(((....)))..)) | -12.9 kcal/mol | 46 °C
